The source of these data is ChEMBL document CHEMBL3872208, “Synthesis and pharmacological characterization of novel N-(trans-4-(2-(4-(benzo[d]isothiazol-3-yl)piperazin-1-yl)ethyl)cyclohexyl)amides as potential multireceptor atypical antipsychotics” (Eur J Med Chem, 2016).

In data set [1] the target is T1, 5-hydroxytryptamine receptor 1A (Homo sapiens) (UniProt P08908).
T1 sequence (whole entry): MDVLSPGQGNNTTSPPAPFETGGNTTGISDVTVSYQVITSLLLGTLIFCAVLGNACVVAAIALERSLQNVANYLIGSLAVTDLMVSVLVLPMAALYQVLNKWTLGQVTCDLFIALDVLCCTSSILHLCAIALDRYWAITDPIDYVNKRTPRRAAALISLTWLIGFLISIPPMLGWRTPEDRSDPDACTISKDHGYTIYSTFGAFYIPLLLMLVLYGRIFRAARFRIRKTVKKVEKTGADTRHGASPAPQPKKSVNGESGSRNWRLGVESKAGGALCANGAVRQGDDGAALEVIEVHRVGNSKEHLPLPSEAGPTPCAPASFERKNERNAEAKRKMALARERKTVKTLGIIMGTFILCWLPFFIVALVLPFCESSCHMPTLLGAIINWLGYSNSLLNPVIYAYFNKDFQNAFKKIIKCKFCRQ
The conditions noted are these: CHO-K1, 10 uM.

Data set [2] can be described thus: Half life in Sprague-Dawley rat plasma at 2.0 mg/kg, po administered as single dose by LC-MS/MS analysis. It counts as ADME, organism-based. Summed up: (§1)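 Male SD rats, single dose: 0.5 mg/kg i.v. or 2.0 mg/kg p.o. Vehicle is 5% DMSO, 10% Solutol HS 15 and 85% PBS. Heparinized blood is sampled at 5, 15 and 30 min and at 1, 2, 4, 8 and 24 h after dosing. Plasma is reported in ng/mL and brain in ng/g. F is derived from the p.o. and i.v. arms.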

Another data set has as its system CHO. Briefly: Selectivity ratio of Ki for displacement of [3H]spiperone from recombinant human D2L receptor expressed in CHO cell membranes to Ki for displacement of [3H]methyl-spiperone from recombinant human D3 receptor expressed in CHO cell membranes. Summed up: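 D2L binding: CHO membranes (16 µg protein) with 0.3 nM [3H]methyl-spiperone in 50 mM Tris-HCl pH 7.4, 120 mM NaCl, 10 mM MgCl2, 1 mM EDTA, with butaclamol for nonspecific binding. D3 binding: membranes (8 µg) with 0.3 nM [3H]methyl-spiperone in the same Tris buffer with 5 mM KCl, 5 mM MgCl2, 5 mM EDTA, with (+)butaclamol for nonspecific binding. Both run 60 min at 22 °C, then GF/B filtration. Ki by Cheng–Prusoff; ratio is D2 Ki/D3 Ki.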

The nature of data set [3]: Oral bioavailability in Sprague-Dawley rat plasma at 2 mg/kg administered as single dose by LC-MS/MS analysis. The data set is classed as ADME, organism-based. Summed up: as §1
In data set [4] the target is T2, 5-hydroxytryptamine receptor 1A (Homo sapiens, UniProt P08908).
T2 sequence (P08908 whole entry): T1 sequence (whole entry)
In words: Displacement of [3H]8-OH-DPAT from recombinant human 5-HT1A receptor expressed in HEK293 cell membranes after 60 mins by scintillation counting method.

Data set [5] can be described thus: AUC (0 to t) in Sprague-Dawley rat brain at 0.5 mg/kg, iv administered as single dose by LC-MS/MS analysis. The data set is classed as ADME, organism-based. Summed up:
as §1

For data set [6], the target named is T3, 5-hydroxytryptamine receptor 2A (Homo sapiens, UniProt P28223). In words: Displacement of [3H]ketanserin from recombinant human 5-HT2A receptor expressed in HEK293 cell membranes after 60 mins by scintillation counting method.
The target of data set [7] is T3, 5-hydroxytryptamine receptor 2A. The conditions noted are these: CHO-K1, 10 uM.
Data set [8] is described as follows: AUC (0 to t) in Sprague-Dawley rat plasma at 0.5 mg/kg, iv administered as single dose by LC-MS/MS analysis. The data set is classed as ADME, organism-based. Summed up:
as §1

Data set [9] can be described thus: Apparent clearance in Sprague-Dawley rat plasma at 2 mg/kg, po administered as single dose by LC-MS/MS analysis. The data set is classed as ADME, organism-based. The conditions noted are these: read-out: CL(app) (converted). Summed up:
as §1

Data set [10] concerns the target Voltage-gated inwardly rectifying potassium channel KCNH2 (Homo sapiens, UniProt Q12809).
The nature of data set [11]: Apparent clearance in Sprague-Dawley rat plasma at 0.5 mg/kg, iv administered as single dose by LC-MS/MS analysis. The data set is classed as ADME, organism-based. The conditions noted are these: read-out: CL(app) (converted). Summed up:
as §1

The target in data set [12] is T2, 5-hydroxytryptamine receptor 1A. Briefly: Agonist activity at 5-HT1A receptor (unknown origin) expressed in CHOK1 cells co-expressing G-alpha 15 by Fluo-4 dye based FLIPR assay. It counts as cell-based, CHO-K1.
Data set [13] deals with T4, D(2) dopamine receptor (Homo sapiens, UniProt P14416). In words: Displacement of [3H]spiperone from recombinant human D2L receptor expressed in CHO cell membranes after 60 mins by scintillation counting method.
Data set [14] in a line: AUC (0 to t) in Sprague-Dawley rat brain at 2 mg/kg, po administered as single dose by LC-MS/MS analysis. The data set is classed as ADME, organism-based. Summed up: as §1
The target in data set [15] is T4, D(2) dopamine receptor. Briefly: Agonist activity at D2 receptor (unknown origin) expressed in CHOK1 cells co-expressing G-alpha 15 by fluo-4 dye based FLIPR assay. It counts as cell-based, CHO-K1.
Data set [16] has as its target T3, 5-hydroxytryptamine receptor 2A. Briefly: Agonist activity at 5-HT2A receptor (unknown origin) expressed in CHOK1 cells co-expressing G-alpha 15 by Fluo-4 dye based FLIPR assay. It counts as cell-based, CHO-K1.
In data set [17] the target is T4, D(2) dopamine receptor. Briefly: Antagonistic activity at D2 receptor (unknown origin) expressed in CHOK1 cells co-expressing G-alpha 15 assessed as inhibition of dopamine-induced calcium flux by fluo-4 dye based FLIPR assay. The data set is classed as functional, cell-based, CHO-K1.
Data set [18] in a line: Cmax in Sprague-Dawley rat plasma at 0.5 mg/kg, iv administered as single dose by LC-MS/MS analysis. It counts as ADME, organism-based. On the set-up: dose 0.5 mg/kg, route intravenous. Summed up:
as §1

Data set [19] is described as follows: Half life in Sprague-Dawley rat brain at 0.5 mg/kg, iv administered as single dose by LC-MS/MS analysis. The data set is classed as ADME, organism-based. Summed up:
as §1

The target in data set [20] is T2, 5-hydroxytryptamine receptor 1A. In words: Antagonistic activity at 5-HT1A receptor (unknown origin) expressed in CHOK1 cells co-expressing G-alpha 15 assessed as inhibition of serotonin-induced calcium flux by Fluo-4 based FLIPR assay. It counts as functional, cell-based, CHO-K1.

T4 sequence (P14416 whole entry): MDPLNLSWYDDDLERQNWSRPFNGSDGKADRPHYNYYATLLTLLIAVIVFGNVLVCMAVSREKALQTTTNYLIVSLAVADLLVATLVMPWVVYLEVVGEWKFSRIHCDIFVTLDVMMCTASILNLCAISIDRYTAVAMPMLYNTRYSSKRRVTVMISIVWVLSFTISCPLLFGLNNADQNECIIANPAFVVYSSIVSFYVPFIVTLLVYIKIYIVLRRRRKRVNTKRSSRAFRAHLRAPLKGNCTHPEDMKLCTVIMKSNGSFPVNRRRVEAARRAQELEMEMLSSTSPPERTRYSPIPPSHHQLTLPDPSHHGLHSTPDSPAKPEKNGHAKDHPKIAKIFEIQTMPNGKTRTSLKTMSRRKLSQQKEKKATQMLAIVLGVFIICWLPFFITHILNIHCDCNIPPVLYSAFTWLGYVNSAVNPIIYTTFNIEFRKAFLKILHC
T3 sequence (P28223 whole entry): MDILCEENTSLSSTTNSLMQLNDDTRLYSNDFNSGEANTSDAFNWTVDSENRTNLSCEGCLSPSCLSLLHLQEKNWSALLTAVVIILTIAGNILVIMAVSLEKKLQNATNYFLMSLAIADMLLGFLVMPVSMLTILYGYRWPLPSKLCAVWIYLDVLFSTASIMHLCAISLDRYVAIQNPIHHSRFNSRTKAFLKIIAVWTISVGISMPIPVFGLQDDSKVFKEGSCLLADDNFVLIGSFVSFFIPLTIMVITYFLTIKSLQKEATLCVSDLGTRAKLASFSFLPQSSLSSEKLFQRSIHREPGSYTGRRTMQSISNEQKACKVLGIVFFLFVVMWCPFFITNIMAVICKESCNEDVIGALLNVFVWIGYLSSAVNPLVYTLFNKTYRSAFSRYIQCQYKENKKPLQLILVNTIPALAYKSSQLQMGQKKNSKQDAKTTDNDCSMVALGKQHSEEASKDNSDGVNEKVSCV
Chain of Voltage-gated inwardly rectifying potassium channel KCNH2 (Q12809 whole entry): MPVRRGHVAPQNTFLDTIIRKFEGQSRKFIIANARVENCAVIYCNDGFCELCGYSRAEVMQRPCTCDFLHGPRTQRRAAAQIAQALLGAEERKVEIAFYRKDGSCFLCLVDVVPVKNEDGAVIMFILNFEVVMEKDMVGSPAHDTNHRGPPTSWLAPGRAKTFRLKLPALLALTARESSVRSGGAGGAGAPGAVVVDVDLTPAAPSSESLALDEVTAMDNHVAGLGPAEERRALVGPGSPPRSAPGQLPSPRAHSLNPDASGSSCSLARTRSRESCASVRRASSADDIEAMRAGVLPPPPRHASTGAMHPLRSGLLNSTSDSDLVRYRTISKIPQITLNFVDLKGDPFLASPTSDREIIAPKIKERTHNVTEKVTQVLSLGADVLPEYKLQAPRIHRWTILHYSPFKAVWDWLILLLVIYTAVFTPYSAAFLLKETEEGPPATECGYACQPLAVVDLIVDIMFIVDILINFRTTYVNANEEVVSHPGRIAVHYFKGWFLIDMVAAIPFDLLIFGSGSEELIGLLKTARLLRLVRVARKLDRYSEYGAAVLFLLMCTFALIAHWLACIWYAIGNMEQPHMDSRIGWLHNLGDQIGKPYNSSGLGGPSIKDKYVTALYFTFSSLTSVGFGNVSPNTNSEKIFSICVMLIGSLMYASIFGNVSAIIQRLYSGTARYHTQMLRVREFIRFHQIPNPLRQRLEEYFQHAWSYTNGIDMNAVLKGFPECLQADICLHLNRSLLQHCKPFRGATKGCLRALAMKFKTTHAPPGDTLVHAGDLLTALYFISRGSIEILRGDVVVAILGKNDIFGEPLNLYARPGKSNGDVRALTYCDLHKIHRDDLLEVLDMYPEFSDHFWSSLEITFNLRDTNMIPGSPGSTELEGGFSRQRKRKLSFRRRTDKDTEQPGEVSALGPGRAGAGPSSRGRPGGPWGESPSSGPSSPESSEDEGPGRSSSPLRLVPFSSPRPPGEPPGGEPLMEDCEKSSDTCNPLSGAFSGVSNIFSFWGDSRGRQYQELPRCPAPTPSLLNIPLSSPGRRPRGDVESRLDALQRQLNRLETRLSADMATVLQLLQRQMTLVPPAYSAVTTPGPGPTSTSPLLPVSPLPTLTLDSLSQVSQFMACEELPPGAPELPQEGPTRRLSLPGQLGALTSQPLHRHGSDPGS

On to `O=C(N[C@H]1CC[C@H](CCN2CCN(c3nsc4ccccc34)CC2)CC1)c1ccco1`, for which the inhibition is 115% in [1] and 97% in data set [7]. In addition, the half-life was 1.7 h in data set [2] and 15.8 h in data set [19]. In addition, in the data set with CHO, the Ratio Ki stood at 22.3. The compound further came in with a bioavailability in data set [3] of 13%. For the same compound, the Ki was determined as 1.3 nM in [4], 0.23 nM in data set [6] and 2.9 nM on D(2) dopamine receptor [13]. In addition, the figures for the AUC(0-t) in data set [5], in data set [8] and in data set [14] were 1070 ng·h/mL, 106 ng·h/mL and 884 ng·h/mL, respectively. Further, the CL/F in data set [9] was 582 mL/min/kg. The IC50 in data set [10] came to 2110 nM; at D(2) dopamine receptor [17] it was 61.4 nM; in [20], 46.1 nM. In data set [11], the clearance is 76.7 mL/min/kg. Further, the 50% effective concentration (EC50) (in data set [12]; on D(2) dopamine receptor [15]; in [16]) was above 10000 nM each time. Moreover, the peak level in data set [18] (Cmax) was 135 ng/mL.
